What was measured:
Type in all cases: functional
Plasmodium falciparum = assay: Antimalarial activity against Plasmodium falciparum NF54 infected in human serum at 20 ug/ml after 48 hrs by fluorometric method
In short: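 Asynchronous P. falciparum NF54 at 1.5–2% parasitemia, 5% hematocrit in RPMI with 10% human serum, exposed 48 h at 37 °C under 90% N2/5% CO2/5% O2 at the stated concentration; parasite DNA stained with ethidium bromide after proteinase K lysis; viability % = (Flu treated − medium)/(Flu untreated − medium) ×100; triplicate.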

MDA-MB-468 = assay: Cytotoxicity against human MDA-MB-468 cells after 48 hrs by SRB assay; settings: MDA-MB-468, 48 h
In short: (§1)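 NCI 60-cell-line screen. Cells preincubated 24 h at 37 °C, 5% CO2; time-zero plates TCA-fixed. Compounds dissolved in DMSO and tested at five concentrations (100, 10, 1.0, 0.1, 0.01 µM) for 48 h continuous exposure. Adherent cells fixed with cold TCA (10% final), then SRB stained; absorbance at 515 nm. GI50, TGI and LC50 calculated from growth relative to time-zero and untreated controls.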

BT-549 = assay: Cytotoxicity against human BT549 cells after 48 hrs by SRB assay; settings: BT-549, 48 h; in short: as §1
T47D = assay: Cytotoxicity against human T47D cells after 48 hrs by SRB assay
In short: (§2)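 NCI 60-cell screen. Cells grew 24 h (37 °C, 5% CO2) before compound was added. Compounds were in DMSO and diluted in medium with gentamicin, then tested at five levels (100, 10, 1.0, 0.1, 0.01 µM) with 48 h continuous exposure. Adherent cells were fixed with TCA (10% final) and stained with 0.4% SRB, absorbance read at 515 nm. A time-zero plate was included. LC50 is the concentration giving 50% loss of protein relative to time zero.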

SN12C = assay: Cytotoxicity against human SN12C cells after 48 hrs by SRB assay; in short: as §1
CAKI-1 = assay: Cytotoxicity against human Caki1 cells after 48 hrs by SRB assay; settings: CAKI-1, 48 h; in short: as §1
RXF 393 = assay: Cytotoxicity against human RXF393 cells after 48 hrs by SRB assay; settings: RXF 393, 48 h; in short: as §1
SK-OV-3 = assay: Cytotoxicity against human SKOV3 cells after 48 hrs by SRB assay; settings: SK-OV-3, 48 h; in short: as §1
NCI/ADR-RES = assay: Cytotoxicity against human NCI/ADR-RES cells after 48 hrs by SRB assay; settings: for CC50: read-out: LC50 (the source's name); in short: as §1
OVCAR-8 = assay: Cytotoxicity against human OVCAR8 cells after 48 hrs by SRB assay; settings: OVCAR-8, 48 h; in short: as §1
IGROV-1 = assay: Cytotoxicity against human IGROV1 cells after 48 hrs by SRB assay; settings: IGROV-1, 48 h; in short: as §1
UACC-62 = assay: Cytotoxicity against human UACC62 cells after 48 hrs by SRB assay; settings: UACC-62, 48 h; for CC50: read-out: LC50 (the source's name); in short: as §2
SK-MEL-5 = assay: Cytotoxicity against human SK-MEL-5 cells after 48 hrs by SRB assay; settings: SK-MEL-5, 48 h; in short: as §1
SK-MEL-2 = assay: Cytotoxicity against human SK-MEL-2 cells after 48 hrs by SRB assay; settings: SK-MEL-2, 48 h; in short: as §1
MDA-MB-435 = assay: Cytotoxicity against human MDA-MB-435 cells after 48 hrs by SRB assay; settings: MDA-MB-435, 48 h; in short: as §1
M14 = assay: Cytotoxicity against human M14 cells after 48 hrs by SRB assay; settings: M14, 48 h; for CC50: read-out: LC50 (the source's name); in short: as §1
Malme-3M = assay: Cytotoxicity against human MALME-3M cells after 48 hrs by SRB assay; in short: as §1
U-251 = assay: Cytotoxicity against human U251 cells after 48 hrs by SRB assay; settings: U-251, 48 h; for CC50: read-out: LC50 (the source's name); in short: as §2
LOX IMVI = assay: Cytotoxicity against human LOXIMVI cells after 48 hrs by SRB assay; in short: as §1
SF-539 = assay: Cytotoxicity against human SF539 cells after 48 hrs by SRB assay; settings: SF-539, 48 h; for CC50: read-out: LC50 (the source's name); in short: as §1
SF-295 = assay: Cytotoxicity against human SF295 cells after 48 hrs by SRB assay; settings: SF-295, 48 h; in short: as §1
SF-268 = assay: Cytotoxicity against human SF268 cells after 48 hrs by SRB assay; settings: SF-268, 48 h; in short: as §1
KM12 = assay: Cytotoxicity against human KM12 cells after 48 hrs by SRB assay; settings: KM12, 48 h; in short: as §1
HCT-15 = assay: Cytotoxicity against human HCT15 cells after 48 hrs by SRB assay; settings: HCT-15, 48 h; in short: as §1
HT-29 = assay: Cytotoxicity against human HT-29 cells after 48 hrs by SRB assay; settings: HT-29, 48 h; in short: as §1
HCT-116 = assay: Cytotoxicity against human HCT116 cells after 48 hrs by SRB assay; settings: HCT-116, 48 h; in short: as §1
HCC 2998 = assay: Cytotoxicity against human HCC2998 cells after 48 hrs by SRB assay; settings: HCC 2998, 48 h; in short: as §1
NCI-H522 = assay: Cytotoxicity against human NCI-H522 cells after 48 hrs by SRB assay; settings: NCI-H522, 48 h; in short: as §1
COLO 205 = assay: Cytotoxicity against human COLO205 cells after 48 hrs by SRB assay; settings: COLO 205, 48 h; in short: as §1
NCI-H460 = assay: Cytotoxicity against human NCI-H460 cells after 48 hrs by SRB assay; settings: NCI-H460, 48 h; in short: as §1
NCI-H226 = assay: Cytotoxicity against human NCI-H226 cells after 48 hrs by SRB assay; settings: NCI-H226, 48 h; in short: as §1
SR = assay: Cytotoxicity against human SR cells after 48 hrs by SRB assay; in short: as §2
A549 = assay: Cytotoxicity against human A549/ATCC cells after 48 hrs by SRB assay; settings: A549, 48 h; for CC50: read-out: LC50 (the source's name); in short: as §1
RPMI-8226 = assay: Cytotoxicity against human RPMI8226 cells after 48 hrs by SRB assay; settings: RPMI-8226, 48 h; in short: as §1

CC(=O)N1N=C(c2ccc(Nc3ccnc4cc(Cl)ccc34)cc2)CC1c1ccc(Cl)cc1 (configuration not stated)
inhibition at 20 µg/mL (Plasmodium falciparum): 32.9% | GI50 (MDA-MB-468): 2410 nM | LC50 (MDA-MB-468): > 100 µM | GI50 (BT-549): 5.4 µM | LC50 (50% net cell kill vs time zero) (BT-549): > 100 µM | GI50 (T47D): 1570 nM | LC50 (concentration giving 50% cell kill relative to time zero) (T47D): > 100 µM | GI50 (SN12C): 30.7 µM | LC50 (50% net cell kill relative to time zero) (SN12C): > 100 µM | GI50 (CAKI-1): > 100 µM | LC50 (CAKI-1): > 100 µM | GI50 (RXF 393): 5.07 µM | LC50 (concentration killing 50% of cells) (RXF 393): > 100 µM | GI50 (SK-OV-3): > 100 µM | LC50 (concentration killing 50% of cells) (SK-OV-3): > 100 µM | GI50 (NCI/ADR-RES): 3040 nM | CC50 (NCI/ADR-RES): > 100 µM | GI50 (OVCAR-8): > 100 µM | LC50 (50% net cell kill) (OVCAR-8): > 100 µM | GI50 (IGROV-1): > 100 µM | LC50 (concentration killing 50% of cells relative to time zero) (IGROV-1): > 100 µM | GI50 (UACC-62): 2950 nM | CC50 (UACC-62): > 100 µM | GI50 (SK-MEL-5): 2200 nM | LC50 (concentration killing 50% of cells present at time zero) (SK-MEL-5): > 100 µM | GI50 (SK-MEL-2): > 100 µM | LC50 (SK-MEL-2): > 100 µM | GI50 (MDA-MB-435): 570 nM | LC50 (MDA-MB-435): > 100 µM | GI50 (M14): 5.24 µM | CC50 (M14): > 100 µM | LC50 (Malme-3M): > 100 µM | GI50 (U-251): > 100 µM | CC50 (U-251): > 100 µM | GI50 (LOX IMVI): 3150 nM | LC50 (LOX IMVI): > 100 µM | GI50 (SF-539): > 100 µM | CC50 (SF-539): > 100 µM | GI50 (SF-295): 3580 nM | LC50 (SF-295): > 100 µM | GI50 (SF-268): 9.1 µM | LC50 (SF-268): > 100 µM | GI50 (KM12): 6.59 µM | LC50 (concentration killing 50% of cells) (KM12): > 100 µM | GI50 (HCT-15): 3330 nM | LC50 (concentration killing 50% of cells relative to time zero) (HCT-15): > 100 µM | GI50 (HT-29): 5.4 µM | LC50 (HT-29): > 100 µM | GI50 (HCT-116): 38.8 µM | LC50 (HCT-116): > 100 µM | GI50 (HCC 2998): > 100 µM | LC50 (HCC 2998): > 100 µM | GI50 (NCI-H522): 5.05 µM | CC50 (NCI-H522; read-out: LC50 (the source's name)): > 100 µM | GI50 (COLO 205): 5.93 µM | LC50 (COLO 205): > 100 µM | GI50 (NCI-H460): > 100 µM | LC50 (NCI-H460): > 100 µM | GI50 (NCI-H226): > 100 µM | LC50 (50% lethal concentration) (NCI-H226): > 100 µM | GI50 (SR): 610 nM | LC50 (SR): > 100 µM | GI50 (A549): 8.81 µM | CC50 (A549): > 100 µM

O=CN1N=C(c2ccc(Nc3ccnc4cc(Cl)ccc34)cc2)CC1c1ccccc1 (configuration not stated)
inhibition at 20 µg/mL (Plasmodium falciparum): 20.2% | GI50 (MDA-MB-468): 980 nM | LC50 (MDA-MB-468): 10 µM | GI50 (BT-549): 3.81 µM | LC50 (50% net cell kill vs time zero) (BT-549): 53.8 µM | GI50 (T47D): 2180 nM | LC50 (concentration giving 50% cell kill relative to time zero) (T47D): > 100 µM | GI50 (SN12C): 3.8 µM | LC50 (50% net cell kill relative to time zero) (SN12C): > 100 µM | GI50 (CAKI-1): 3.82 µM | LC50 (CAKI-1): > 100 µM | GI50 (RXF 393): 2.2 µM | LC50 (concentration killing 50% of cells) (RXF 393): > 100 µM | GI50 (SK-OV-3): 11.3 µM | LC50 (concentration killing 50% of cells) (SK-OV-3): > 100 µM | GI50 (NCI/ADR-RES): 2690 nM | CC50 (NCI/ADR-RES): > 100 µM | GI50 (OVCAR-8): 4.53 µM | LC50 (50% net cell kill) (OVCAR-8): > 100 µM | GI50 (IGROV-1): 9.36 µM | LC50 (concentration killing 50% of cells relative to time zero) (IGROV-1): > 100 µM | GI50 (UACC-62): 1550 nM | CC50 (UACC-62): 17.4 µM | GI50 (SK-MEL-5): 1380 nM | LC50 (concentration killing 50% of cells present at time zero) (SK-MEL-5): 11.2 µM | GI50 (MDA-MB-435): 1590 nM | LC50 (MDA-MB-435): > 100 µM | GI50 (M14): 4.12 µM | CC50 (M14): > 100 µM | GI50 (Malme-3M): 4.21 µM | LC50 (Malme-3M): > 100 µM | GI50 (U-251): 3.12 µM | CC50 (U-251): > 100 µM | GI50 (LOX IMVI): 1610 nM | LC50 (LOX IMVI): 6.88 µM | GI50 (SF-539): 4.57 µM | CC50 (SF-539): 99.2 µM | GI50 (SF-295): 2410 nM | LC50 (SF-295): > 100 µM | GI50 (SF-268): 3.96 µM | LC50 (SF-268): > 100 µM | GI50 (KM12): 3.41 µM | LC50 (concentration killing 50% of cells) (KM12): > 100 µM | GI50 (HCT-15): 2540 nM | LC50 (concentration killing 50% of cells relative to time zero) (HCT-15): > 100 µM | GI50 (HT-29): 3.21 µM | LC50 (HT-29): > 100 µM | GI50 (HCT-116): 3.58 µM | LC50 (HCT-116): > 100 µM | GI50 (HCC 2998): 3.5 µM | LC50 (HCC 2998): > 100 µM | GI50 (COLO 205): 2.21 µM | LC50 (COLO 205): > 100 µM | GI50 (NCI-H460): 3.96 µM | LC50 (NCI-H460): > 100 µM | GI50 (NCI-H226): 5.22 µM | LC50 (50% lethal concentration) (NCI-H226): > 100 µM | GI50 (SR): 1770 nM | LC50 (SR): > 100 µM | GI50 (A549): 4.05 µM | CC50 (A549): > 100 µM | GI50 (RPMI-8226): 2550 nM | LC50 (concentration killing 50% of cells) (RPMI-8226): > 100 µM
